In paper PMC9053952 (RSC Advances, 2020):
“Also recorded” adds a separate entry of the source. Starred links: 1 amine or outer side, 2 acyl side, 3 side chain; linkers in the order of their positions; H or OH if unused. Non-standard residues stand in square brackets, D forms with d. Residues, ends and D or L forms follow the SMILES beside them. *: point of attachment. X2 = COc1ccc([N+]2=NC(C#N)=NN(c3ccc(-c4cn(CCCC[C@H](N[*:1])C(=O)[*:2])nn4)cc3)[B-]2(F)F)cc1; Octanoyl = CCCCCCCC(=O)*; Dap = NC[C@H](N)C(=O)O

Assays:
parental OVCAR-8 cells = test: Confocal fluorescence microscopy of parental OVCAR-8 cells; format: cell-based; details: low expression of GHSR-1a
Outline: (§1)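 OVCAR-8 cells, either stably transfected with GHSR-1a or parental, were detached with trypsin-free dissociation buffer and seeded at 50 000 cells/well on coverslips. They were cultured overnight in RPMI/10% FBS at 37 °C, 5% CO2. Test compound at 0.1 μM was added in serum-free RPMI for 1 h at 37 °C. Cells were washed three times with PBS, fixed in 4% paraformaldehyde and mounted with DAPI. Confocal settings: ex 559 nm, em 598–698 nm; 40× and 60× objectives.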

[1] = system: OVCAR-8 cells stably transfected with GHSR-1a; test: Confocal fluorescence microscopy of OVCAR-8 cells transfected with GHSR-1a; format: cell-based; details: 0.1 μM, 1 h, 37 °C
Outline: as §1

GHSR-1a = GHSR-1a (Homo sapiens, UniProt Q92847); test: Radioligand competitive binding assay, GHSR-1a
Outline: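 Competition binding used membranes from HEK293 cells transiently transfected with GHSR-1a (50 000 cells/tube) and human [125I]-ghrelin(1–28) (15 000 cpm/tube). Test peptide was run at 10−11 to 10−5 M, with incubation for 20 min at 550 rpm. Unbound radioligand was removed and bound activity gamma-counted. Human ghrelin(1–28) served as reference. IC50 came from nonlinear regression; assays were run in triplicate.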

Photophysical properties = format: physicochemical; details: in DMSO; for λabs (absorption maximum): UV-Vis spectrophotometer; for ΦF (fluorescence quantum yield): comparative method, [Ru(bpy)3][PF6]2 as relative standard
Outline: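 Measurements were made in DMSO. UV-Vis absorption and excitation/emission spectra were recorded. Molar extinction coefficient was taken from the slope of absorbance versus concentration over seven solutions of known concentration. Fluorescence quantum yield was determined by the comparative method against the [Ru(bpy)3][PF6]2 standard.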

GRPR in PC-3 cells = test: Blocking study in PC-3 cells with parent peptide 3; format: cell-based; details: 0.5 μM 7, 1 h, 37 °C; 10-fold molar excess of 3
PC-3 cells = test: Confocal fluorescence microscopy of PC-3 cells; format: cell-based; details: 0.5 μM, 1 h, 37 °C
Outline: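 PC-3 cells, with native GRPR, were detached with trypsin-free dissociation buffer and seeded at 50 000 cells/well on coverslips. They were cultured overnight in F-12K/10% FBS at 37 °C, 5% CO2. Test compound at 0.5 μM was added in serum-free F-12K for 1 h at 37 °C, alone or with a 10-fold molar excess of the unlabelled parent peptide as blocker. Cells were PBS-washed three times, fixed in 4% paraformaldehyde and mounted with DAPI. Confocal settings: ex 559 nm, em 605–705 nm.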

GRPR = GRPR (Homo sapiens, UniProt P30550); test: Radioligand competitive binding assay, GRPR
Outline: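 Whole-cell competition binding used PC-3 cells (500 000/vial) grown in F-12K/10% FBS, with [125I]Tyr4-bombesin as radioligand. Test peptide was run at 10−12 to 10−6 M, shaking at 550 rpm for 1 h at 37 °C. Cells were centrifuged, the pellet washed with 50 mM Tris pH 7.4, and bound activity gamma-counted. IC50 came from nonlinear regression; assays were run in triplicate.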

Sequence of GRPR (P30550 whole entry): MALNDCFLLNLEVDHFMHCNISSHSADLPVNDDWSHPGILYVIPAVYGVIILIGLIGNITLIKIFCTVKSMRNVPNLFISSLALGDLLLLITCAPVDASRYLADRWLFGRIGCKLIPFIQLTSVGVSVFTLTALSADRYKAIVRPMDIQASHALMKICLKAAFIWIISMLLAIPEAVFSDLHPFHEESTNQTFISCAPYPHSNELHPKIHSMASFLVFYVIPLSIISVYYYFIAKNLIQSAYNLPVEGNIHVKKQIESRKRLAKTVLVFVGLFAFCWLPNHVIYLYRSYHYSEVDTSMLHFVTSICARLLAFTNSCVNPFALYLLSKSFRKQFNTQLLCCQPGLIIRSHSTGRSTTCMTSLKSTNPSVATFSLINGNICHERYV
Sequence of GHSR-1a (Q92847 whole entry): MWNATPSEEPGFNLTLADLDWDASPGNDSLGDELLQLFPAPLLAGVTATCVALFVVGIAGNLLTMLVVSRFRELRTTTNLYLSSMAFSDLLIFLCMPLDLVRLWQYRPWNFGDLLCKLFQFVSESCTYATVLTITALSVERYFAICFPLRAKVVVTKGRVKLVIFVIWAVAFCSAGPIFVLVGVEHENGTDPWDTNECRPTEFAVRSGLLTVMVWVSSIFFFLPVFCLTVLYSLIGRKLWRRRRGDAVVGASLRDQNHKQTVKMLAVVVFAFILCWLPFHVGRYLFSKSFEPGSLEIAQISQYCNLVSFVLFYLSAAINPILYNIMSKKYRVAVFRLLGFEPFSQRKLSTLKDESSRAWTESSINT

SMILES: CCCCCCCC(=O)NC[C@H](NC(=O)[C@H](CO)NC(=O)CN)C(=O)N[C@@H](Cc1ccccc1)C(=O)N[C@@H](CC(C)C)C(=O)N[C@@H](CO)C(=O)N1CCC[C@H]1C(=O)N[C@H](C(=O)N[C@@H](CCCCn1cc(-c2ccc(N3N=C(C#N)N=[N+](c4ccc(OC)cc4)[B-]3(F)F)cc2)nn1)C(N)=O)[C@@H](C)O [Compound 5, [Dpr(octanoyl)^3,Thr^8,Lys(triazole-formazanate)^9]ghrelin(1–9)] (H-GS[Dap](Octanoyl)FLSPT[X2]-NH2; N-terminus assumed)
- cellular uptake (red emission) (parental OVCAR-8 cells): minimal uptake of 5
- specific binding for GHSR-1a by confocal fluorescence microscopy [1]: specific binding of 5 for GHSR-1a
- IC50 (GHSR-1a): 89 nM
- receptor affinity relative to parent peptide (in words) (GHSR-1a; vs parent peptide 2, GHSR-1a): decrease in receptor affinity
- λem (emission maximum) (Photophysical properties): 688 nm
- λabs (absorption maximum) (Photophysical properties): 560 nm
- ΦF (fluorescence quantum yield) (Photophysical properties): 21%

SMILES: CCCC[C@H](NC(=O)[C@H](Cc1ccccc1)NC(=O)[C@H](Cc1c[nH]cn1)NC(=O)CCNC(=O)[C@@H](NC(=O)[C@H](C)NC(=O)[C@H](Cc1c[nH]c2ccccc12)NC(=O)[C@H](CCC(N)=O)NC(=O)[C@@H](Cc1ccccc1)NC(=O)COCC(=O)NCCOCCOCCOCCOCCOCCOCCOCCOCCn1cc(-c2ccc([N+]3=NC(C#N)=NN(c4ccc(OC)cc4)[B-]3(F)F)cc2)nn1)C(C)C)C(N)=O [Compound 7] (HELM PEPTIDE1{[COc1ccc(N2N=C(C#N)N=[N+](c3ccc(-c4cn(CCOCCOCCOCCOCCOCCOCCOCCOCCNC(=O)COCC(=O)[*:2])nn4)cc3)[B-]2(F)F)cc1].[dF].Q.W.A.V.[bAla].H.F.[Nle].[am]}$$$$V2.0)
- displacement by parent peptide 3 (GRPR in PC-3 cells): displacement of 7 by 10-fold molar excess of 3
- specific binding for GRPR by confocal fluorescence microscopy (PC-3 cells): analogue 7 for GRPR was demonstrated; also recorded: specific binding of analogue 7 to GRPR
- λem (emission maximum) (Photophysical properties): 690 nm
- λabs (absorption maximum) (Photophysical properties): 555 nm
- ΦF (fluorescence quantum yield) (Photophysical properties): 12%
- ε (molar extinction coefficient) (Photophysical properties; slope of absorbance against concentration, seven solutions): 31 900 M^−1 cm^−1
- IC50 (GRPR): 16.3 nM
- receptor affinity relative to parent peptide (in words) (GRPR; vs parent peptide 3, GRPR): decrease in receptor affinity
